From article PMC10694180 (Heliyon, 2023)
“Also recorded” adds a separate entry of the source. Like-named read-outs stand apart in the source and are kept apart here.

Legend:
[1] = tested on: hypoxia induced ID8 mouse ovarian epithelial cell line; experiment: MTT assay, hypoxia induced ovarian cancer cell line ID8; format: cell-based; details: for inhibition of cell proliferation: ID8 cells, 50 μM concentration; for IC50: 72 h
Outline: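 Hypoxia-induced mouse ID8 ovarian epithelial cells were seeded in 96-well plates and exposed to test compound or control. MTT was added 72 h after drug addition, and the resuspended formazan was read by absorbance. Growth inhibition (%) = [1 − (A/B)] × 100, where A is treated wells and B is control wells; n = 3.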

[2] = molecular target: Hypoxia-inducible factor 1-alpha (HIF-1α) (Mus musculus, UniProt Q61221); experiment: Quantitative HIF-1α inhibitory assay; format: cell-based; details: ELISA, cell extracts, 50 μM concentration (Fig. 3)
Sequence of Hypoxia-inducible factor 1-alpha (HIF-1α) (Q61221 whole entry): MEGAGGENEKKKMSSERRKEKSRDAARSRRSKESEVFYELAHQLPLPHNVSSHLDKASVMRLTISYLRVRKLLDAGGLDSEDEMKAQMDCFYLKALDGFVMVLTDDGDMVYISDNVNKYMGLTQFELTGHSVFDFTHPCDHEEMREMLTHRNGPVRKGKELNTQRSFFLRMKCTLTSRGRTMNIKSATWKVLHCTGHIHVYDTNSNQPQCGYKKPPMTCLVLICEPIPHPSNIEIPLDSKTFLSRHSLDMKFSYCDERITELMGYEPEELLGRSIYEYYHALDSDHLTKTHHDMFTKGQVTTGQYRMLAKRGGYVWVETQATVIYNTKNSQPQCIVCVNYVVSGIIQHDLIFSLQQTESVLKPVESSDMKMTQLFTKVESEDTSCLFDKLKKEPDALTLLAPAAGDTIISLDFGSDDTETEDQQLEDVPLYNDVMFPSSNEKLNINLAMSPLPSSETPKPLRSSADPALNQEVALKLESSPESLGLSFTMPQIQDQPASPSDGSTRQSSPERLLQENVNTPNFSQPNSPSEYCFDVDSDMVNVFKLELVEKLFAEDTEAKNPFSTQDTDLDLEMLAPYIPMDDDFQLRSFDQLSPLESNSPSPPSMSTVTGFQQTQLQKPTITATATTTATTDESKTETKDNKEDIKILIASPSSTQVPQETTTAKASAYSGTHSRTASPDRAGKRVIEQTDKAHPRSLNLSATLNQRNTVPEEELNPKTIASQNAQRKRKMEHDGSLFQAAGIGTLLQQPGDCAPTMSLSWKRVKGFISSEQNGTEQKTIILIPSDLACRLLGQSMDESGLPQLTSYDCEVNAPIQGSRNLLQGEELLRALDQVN
Outline: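 Mouse HIF-1α quantified with a simple-step ELISA kit run per the manufacturer. Cell lysate concentrates from fresh material were added to wells coated with double-stranded DNA carrying HIF-1α-binding HREs. Bound HIF-1α was detected with a primary mouse anti-HIF-1α antibody and a labelled secondary anti-mouse antibody, and absorbance was read at 450 nm.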

[3] = Solubility data of synthesized compounds; format: physicochemical; details: solvents: DMSO, ethanol, ethanolic water
[4] = read-out: IC50 (μM), viability of Ovarian cancer cell lines ID8, hypoxia induced ID8, MTT, n = 3
[5] = Mus musculus, Epithelial cell, read-out: IC50 (μM), viability of Ovarian cancer cell lines ID8, hypoxia induced ID8, MTT, 72 h, n = 3

N.N.[Cl][Pt][Cl] [Cisplatin, reference compound]
inhibition of cell proliferation [1]: 60% | IC50 [1, 4]: 8.5 ± 0.23 µM | IC50 ([1]; read-out: IC50 (μM), viability of Ovarian cancer cell lines ID8, hypoxia induced ID8, MTT, n = 3, listed as cisplatin): 8.5 µM

O=C(CN1CCOCC1)N1CCOCC1 [Compound 1a, 1,2-di (morpholin-4-yl) ethanone]
IC50 [1, 5]: 23.9 ± 0.61 µM

O=C(CN1CCCC1)N1CCOCC1 [Compound 1b, 1-(morpholin-4-yl)-2-(pyrrolidin-1-yl) ethanone]
IC50 [1, 5]: 14.8 ± 0.7 µM

O=C(CNc1ccccn1)N1CCOCC1 [Compound 1c, 1-(morpholin-4-yl)-2-(pyridin-2-ylamino) ethanone]
IC50 [1, 5]: 15.7 ± 0.64 µM | inhibition of HIF-1α [2]: significant inhibitory effects; also recorded: optimal activity; also recorded: promising activities

COc1cccc(NCC(=O)N2CCOCC2)c1 [Compound 1d, 2-[(3-methoxyphenyl)amino]-1-(morpholin-4-yl) ethanone]
IC50 [1, 5]: 25.3 ± 0.82 µM | inhibition of HIF-1α [2]: lesser inhibition

COc1ccc(NCC(=O)N2CCOCC2)cc1 [Compound 1e, 2-[(4-methoxyphenyl)amino]-1-(morpholin-4-yl)ethanone]
IC50 [1, 5]: 26.4 ± 0.72 µM

COc1ccccc1NCC(=O)N1CCOCC1 [Compound 1f, 2-[(2-methoxyphenyl)amino]-1-(morpholin-4-yl) ethanone]
IC50 [1, 5]: 158.4 ± 0.66 µM

O=C(COc1ccccc1)N1CCOCC1 [Compound 1g, 1-(morpholin-4-yl)-2-phenoxyethanone]
IC50 [1, 5]: 146.1 ± 0.56 µM | solubility [3]: only soluble in DMSO

O=C(CNc1ccc(F)cc1)N1CCOCC1 [Compound 1h, 2-[(4-fluorophenyl)amino]-1-(morpholin-4-yl) ethanone]
inhibition of cell proliferation [1]: maximum inhibition | IC50 [1, 5]: 9.4 µM | IC50 [1, 4]: 9.41 ± 0.73 µM | inhibition of HIF-1α [2]: significant inhibitory effects; also recorded: optimal activity; also recorded: good inhibition

Cc1ccc(C(C)C)c(OCC(=O)N2CCOCC2)c1 [Compound 1i, 2-[5-methyl-2-(propan-2-yl)phenoxy]-1-(morpholin-4-yl) ethanone]
inhibition of cell proliferation [1]: maximum inhibition | IC50 [1, 5]: 11.2 ± 0.22 µM | inhibition of HIF-1α [2]: significant inhibitory effects; also recorded: optimal activity; also recorded: good inhibition

O=C(CNCc1ccc(Cl)cc1)N1CCOCC1 [Compound 1j, 2-[(4-chlorobenzyl)amino]-1-(morpholin-4-yl) ethanone]
IC50 [1, 5]: 21.49 ± 0.11 µM | solubility [3]: only soluble in DMSO

O=C(CNCc1ccc(F)cc1)N1CCOCC1 [Compound 1k, 2-[(4-fluorobenzyl)amino]-1-(morpholin-4-yl) ethanone]
IC50 [1, 5]: 64.2 ± 0.88 µM

O=C(CNc1nnc(-c2ccccc2)o1)N1CCOCC1 [Compound 1l, 1-(morpholin-4-yl)-2-[(5-phenyl-1,3,4-oxadiazol-2-yl)amino] ethanone]
IC50 [1, 5]: 15.6 µM | inhibition at 50 µM ([1]; Mus musculus, ID8, read-out: inhibition of cell proliferation): 60% | IC50 [1, 4]: 15.6 ± 0.77 µM

O=C(CSc1nc2ccccc2s1)N1CCOCC1 [Compound 1m, 2-(1,3-benzothiazol-2-ylsulfanyl)-1-(morpholin-4-yl) ethanone]
IC50 [1, 5]: 32.4 ± 0.67 µM

O=C(CNCc1ccccc1)N1CCOCC1 [Compound 1n, 2-(benzylamino)-1-(morpholin-4-yl) ethanone]
IC50 [1, 5]: 47.9 ± 0.75 µM | solubility [3]: only soluble in DMSO
